Assay results collected from several papers.
Lines come from different studies, so protocols differ.
Target: Citron Rho-interacting kinase (CIT, Homo sapiens, UniProt O14578)

| Compound | assay | setting | quantity | value |
| --- | --- | --- | --- | --- |
| CO[C@@H]1[C@H](N(C)C(=O)c2ccccc2)C[C@H]2O[C@]1(C)n1c3ccccc3c3c4c(c5c6ccccc6n2c5c31)C(=O)NC4 | enzyme activity, inhibitor | 1 µM | inhibition | 0% |
| CCCCC(=O)Nc1ccc(-c2ccc3ncn(CCC)c(=O)c3c2)cn1 | binding, competition with immobilised ligand | 0.5 µM | remaining binding | 83% |
| CN1CCN(C(=O)c2ccc(NC(=O)Nc3ccc(N(C)c4ccnc(Nc5ccc(CS(C)(=O)=O)cc5)n4)cc3)cc2)CC1 | binding, competition with immobilised ligand | 1 µM | remaining binding | 79% |
| CC#CC(=O)N1CCC[C@H]1c1nc(-c2ccc(C(=O)Nc3ccccn3)cc2)c2c(N)nccn12 | enzyme activity, inhibitor | 1 µM | inhibition | 1% |
| Cc1ccc(NC(=O)c2ccnc(C(F)(F)F)c2)cc1-c1cc(OCCO)nc(N2CCOCC2)c1 | binding, competition with immobilised ligand | 1 µM | remaining binding | 96% |
| CC(C)S(=O)(=O)c1ccc2nccc(Nc3ccc4sc(C5CCCC5)nc4c3)c2c1 | enzyme activity, inhibitor | 1 µM | activity vs control | 113% |
| COc1ccc2oc(-c3ccc4nc(N)oc4c3)c/c(=N\c3ccccc3NC(=O)CCN)c2c1 | binding | 1 µM | remaining binding | 92% |
| C1=C/COCc2cc(ccc2OCCN2CCCC2)Nc2nccc(n2)-c2cccc(c2)COC/1 | cell-free assay | 0.1 µM | remaining signal | 72% |
